Assay outcomes deposited in PubChem BioAssay by Johns Hopkins Ion Channel Center.
A selection: hits, their analogues and other compounds. The true share with any hit is near 3.5%.
MrgX1 agonist: human MrgX1 receptor agonism, primary screen. Q96LB2. MrgX1-HEK293 cells, Fluo-4 calcium fluorescence, agonist mode; hits give high values. B-score at 10 µM. 0.44% of 310,000 active;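 active = calcium response B-score plate-corrected fluorescence ratio at least 3 library SD, with starting fluorescence B-score inside 5 SD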
Target sequence (Q96LB2 whole entry, looked up): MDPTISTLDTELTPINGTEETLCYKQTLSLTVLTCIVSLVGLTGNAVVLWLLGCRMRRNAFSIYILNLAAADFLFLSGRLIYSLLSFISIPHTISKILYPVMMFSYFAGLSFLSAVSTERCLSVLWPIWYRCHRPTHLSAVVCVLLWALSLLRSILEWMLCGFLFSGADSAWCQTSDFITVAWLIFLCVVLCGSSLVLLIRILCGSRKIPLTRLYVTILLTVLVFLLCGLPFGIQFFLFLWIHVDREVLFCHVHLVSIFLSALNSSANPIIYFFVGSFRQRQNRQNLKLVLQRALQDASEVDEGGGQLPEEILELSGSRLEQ
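System: HEK293 cells stably expressing human MrgX1 receptor; Dosing: test compound in the initial addition of three; Schedule: overnight plating, then 30 min 37 °C plus 30 min room-temperature dye loading; Detection: kinetic calcium dye fluorescence, Fluo-4 NW; Controls: per-plate positive and negative controls for Z′ factor.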
MrgX1 PAM: human MrgX1 positive allosteric modulation, primary screen; Q96LB2; MrgX1-HEK293, Fluo-4 calcium flux, FDSS; hits give high values; B-score at 10 µM; 0.63% of 310,000 active;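 active = plate-corrected calcium response at least 3 library SD above typical, normal starting fluorescence, not activating the receptor alone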;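 note: compound read alongside a low EC10 to EC30 dose of BAM8-22 agonist; peak minus trough fluorescence over baseline measured at the second addition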
RGS4 block: inhibitors of human RGS4 | B-score at 10 µM | P49798 | HEK293 M3R/RGS4 inducible, Fluo-4 calcium flux; hits give high values; triggered by carbachol at its EC20 | 0.45% of 310,000 active | AID 463165;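 active = B-score, a plate-corrected calcium signal, over three deviations above library mean, with baseline fluorescence within five deviations of library mean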;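 note: RGS4 expression induced by doxycycline in cells with stable M3 receptor; B-score is computed from the integrated fluorescence ratio over baseline after carbachol; higher B-score means a larger calcium signal and so more RGS4 inhibition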
Target sequence (P49798 whole entry, looked up): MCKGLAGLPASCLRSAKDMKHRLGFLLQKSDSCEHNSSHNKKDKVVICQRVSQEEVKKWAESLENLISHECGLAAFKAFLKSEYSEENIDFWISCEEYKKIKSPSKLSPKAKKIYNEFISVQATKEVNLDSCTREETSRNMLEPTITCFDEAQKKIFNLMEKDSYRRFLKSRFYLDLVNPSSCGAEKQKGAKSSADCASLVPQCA
MrgX1 antag: antagonists of human MrgX1 receptor | MRGX1-HEK293 calcium flux, Fluo-4, BAM8-22 antagonism; hits give low values | B-score at 10 µM | 1.3% of 310,000 active;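 active = calcium-response B-score plate-corrected more than 3 library SD below zero, starting fluorescence within 5 deviations, no agonist response on first addition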;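 note: peak minus trough fluorescence over baseline after final BAM8-22 challenge near maximal dose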
RGS4 act: RGS4 potentiation or activation; HEK293 M3R/inducible RGS4, carbachol calcium flux Fluo4; hits give low values; 0.92% of 310,000 active; AID 463111; B-score at 10 µM;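 active = B-score of the integrated calcium signal more than 4 SD below the library mean, with starting fluorescence not abnormally high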;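 note: negative B-score means reduced calcium response which marks RGS4 activation or potentiation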
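Reagent: ECmax carbachol challenge; Test system: M3R-expressing HEK293 line, RGS4 induced by doxycycline; Schedule: overnight RGS4 induction, 30 min dye load 37 °C, 20 min compound RT; Detection: calcium dye Fluo4 fluorescence; Read-out: Agonist-evoked peak-minus-minimum fluorescence over baseline, integrated ratio, B score.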
RGS4 inh valid: validation of RGS4 inhibitors. shares compounds with RGS4 block. HEK293 M3R/RGS4, carbachol calcium Fluo-4 fluorescence; carbachol added at its EC20; 0 = buffer wells, 100 = carbachol control. calcium response, % at 10 µM. 65% of 1,700 active. AID 492999;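 active = duplicate-averaged calcium response above the buffer-only control mean plus 5 SD of those controls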;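 note: integrated fluorescence ratio F max minus min over baseline F0; higher response in RGS4-induced cells means RGS4 inhibition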
M3R Ca ctr: counter-screen for RGS4 inhibitors: effect in non-induced cells; shares compounds with RGS4 block; HEK293 M3R non-induced, carbachol calcium Fluo-4; submaximal (EC20) carbachol stimulus; buffer wells 0%, carbachol control wells 100%; activity (percent), % at 10 µM; 20% of 1,900 active; call rule not given here;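 note: RGS4 induction absent so cells express M3R without RGS4; higher means more calcium signal and flags a non-specific hit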
M3R basal Ca ctr: signal in non-induced cells without carbachol, RGS4 inhibitor counter-screen | shares compounds with RGS4 block | HEK293 M3R/RGS4 non-induced, Fluo-4 calcium, no carbachol; normalised: buffer wells 0%, carbachol wells 100% | calcium response (agonist-mode artifact), % at 10 µM | 22% of 1,900 active | AID 493001;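 active = duplicate-averaged calcium rise in uninduced cells above buffer wells' mean plus 5 SD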
* = called active by the depositor; i = inactive; / = not tested or not shown.

SMILES | MrgX1 agonist | MrgX1 PAM | RGS4 block | MrgX1 antag | RGS4 act | RGS4 inh valid | M3R Ca ctr | M3R basal Ca ctr
Oc1ccc(-c2csc(-c3ccccc3)n2)cc1O | i | i | 5.8* | i | i | 24%* | i | i
CCCC(=O)Nc1cccc(NC(=O)c2ccc3c(c2)OCCO3)c1 | i | i | i | i | i | / | i | i
CCOC(=O)N1CCN(c2c(N3CCOCC3)c(=O)c2=O)CC1 | i | i | i | i | i | / | / | /
COc1cc2nc(N(CCN(C)C)C(=O)c3ccc4ccccc4c3)sc2cc1OC | i | i | i | i | i | / | / | /
Cc1ccc([N+](=O)[O-])cc1N(CC(=O)Nc1ccc(S(=O)(=O)Nc2cccc(C(F)(F)F)c2)cc1)S(C)(=O)=O | i | i | 7.2* | i | i | 22%* | i | i
COC(=O)C1=C(CS(=O)(=O)c2ccc(C)cc2)NC(=O)NC1c1ccc(OC)c(OC)c1 (stereo not drawn) | i | i | i | i | i | i | i | i
NNC(=O)C1=NOC(CNc2ncc(C(F)(F)F)cc2Cl)C1 (stereo not drawn) | i | i | i | i | i | / | / | /
Cc1cc2cc(CN(C(=O)C3CC3)C3CCCC3)c3nnnn3c2cc1C | i | i | i | i | i | / | / | /
COc1ccc2c(c1)CCc1sc(NC(=O)c3ccco3)nc1-2 | i | i | 6.6* | i | i | 26%* | 32%* | i
O=C(CCN1CCc2ccccc2C1)c1ccc2c(c1)OCCO2 | i | i | 6.7* | i | i | 20%* | i | 14%*
Fc1ccc(-c2csc(Nc3ccccn3)n2)cc1 | i | i | i | i | i | i | i | i
COC(=O)c1ccccc1NC(=O)CSc1nc2cccnc2n1C | i | i | i | i | i | / | / | /
C/C(=C\C(=S)Nc1ccccc1)Nc1cccc2ccccc12 | i | i | i | i | i | / | / | /
CCOC(=O)C1(Cc2cccc(Cl)c2)CCCN(C(=O)c2cc(C(C)C)nn2C)C1 (stereo not drawn) | i | i | i | i | i | / | / | /
CCOC(=O)c1c(C)[nH]c(C(=O)CN2C(=O)NC(C)(c3ccc(C)cc3)C2=O)c1C (stereo not drawn) | i | i | i | i | i | i | i | 7.5%*
Fc1ccc(NC(=S)Nc2cccnc2)cc1 | i | i | i | i | i | / | / | /
N#Cc1c(Cl)c(Cl)c2nnc(-c3ccc(Br)cc3)n2c1Cl | i | i | 6* | i | i | 8.0%* | i | 11%*
COc1ccc(N2CCN(C(=O)C3CCC(Cn4c(=S)[nH]c5ccccc5c4=O)CC3)CC2)cc1 (stereo not drawn) | i | i | i | i | i | / | i | i
CCOC(=O)[C@@H]1[C@H]2COc3cc(OC)ccc3[C@@H]2N2C(=O)N(c3cccc(Cl)c3)C(=O)[C@]12C | i | i | i | i | i | i | i | i
Cc1sc(NC(=O)c2ccco2)nc1-c1ccccc1 | i | i | 7* | i | i | 31%* | i | i
Cc1ccc(C)c(/C=C/C(=O)c2ccccc(=O)c2O)c1 | i | i | 7.5* | i | i | 14%* | i | 40%*
CCOc1ccc(-c2c(C(=O)N/N=C/c3ccc(OC(C)C)cc3)nnn2-c2nonc2N)cc1 | i | i | i | i | i | / | i | i
O=C(/C=C/c1ccccc1Cl)c1ccccc(=O)c1O | i | 8.1* | 18* | i | i | 44%* | i | 10%*
COc1ccccc1CN=C1NC(=O)C(CC(=O)Nc2ccc(OC)c(OC)c2)S1 (stereo not drawn) | i | i | 5.6* | i | i | 8.5%* | i | i
CC(C)(C)c1cc(C(=O)NNC(=O)Nc2cccc(Cl)c2)n(Cc2ccccc2)n1 | i | i | i | i | i | / | / | /
SMILES | MrgX1 agonist | MrgX1 PAM | RGS4 block | MrgX1 antag | RGS4 act | RGS4 inh valid | M3R Ca ctr | M3R basal Ca ctr
COc1ccc(-c2oc(NC(=O)CCl)c(C#N)c2-c2ccc(OC)cc2)cc1 | i | i | 11* | i | i | 58%* | i | i
Cc1ccc(OCC(=O)N/N=C/c2cn(C)c3ccccc23)cc1 | i | i | i | i | i | / | i | i
Nc1nc2ccc(S(=O)(=O)c3ccc4nc(N)sc4c3)cc2s1 | i | i | 6.3* | i | i | i | i | i
Cc1[nH]c2ccccc2c1/C=N/Nc1nc(N2CCCCC2)nc(N2CCCCC2)n1 | i | i | 11* | i | i | 38%* | 63%* | i
CN=c1sc(C(=O)Nc2cccc(Cl)c2)cc(=O)n1C | i | i | 28* | i | i | 14%* | i | 23%*
COc1cc(CN2CCNC(=O)C2CC(=O)N(C)Cc2ncc[nH]2)cc(OC)c1 (stereo not drawn) | i | i | i | i | i | / | / | /
O=C(O)C[C@H]1c2ccccc2S(=O)(=O)N1C1CCCC1 | i | i | i | i | i | / | / | /
COC(=O)c1ccc(NC(=S)Nc2ccc3ccccc3c2)cc1 | i | i | 7.8* | i | i | i | i | i
Cn1c2ccccc2c2c(C(=O)NCc3ccco3)cn(C3CCCCC3)c(=O)c21 | i | i | i | i | i | i | i | i
CCOC(=O)Cc1csc(NC(=O)c2cccc(Cl)c2)n1 | i | i | i | i | i | / | / | /
O=C(C1CCC(Cn2c(=O)[nH]c3ccccc3c2=O)CC1)N1CCN(c2ccccc2)CC1 (stereo not drawn) | i | i | i | i | i | / | i | i
Cc1cc(NCc2ccccn2)n2ncc(-c3ccc(Cl)cc3)c2n1 | i | i | i | i | i | / | / | /
COc1c(/C=C2\SC(=Nc3ccccc3Cl)NC2=O)cccc1[N+](=O)[O-] | i | i | 8.5* | i | i | 34%* | 70%* | i
O=S(=O)(/N=C(\Sc1ccc(Cl)cc1)c1ccccc1)c1ccccc1 | i | i | i | i | i | i | i | 18%*
COC(=O)c1cc(=O)n(Cc2ccc(OC)c(OC)c2)c(=Nc2ccc(F)cc2)s1 | i | i | i | i | i | / | / | /
CCOc1cc(/C=C2\CN(CC)C/C(=C\c3ccc(O)c(OCC)c3)C2=O)ccc1O | 27* | i | 12* | i | i | 48%* | 36%* | 12%*
NCCOc1ccc(C23CC4CC(CC(C4)C2)C3)cc1 | i | i | 11* | i | i | 20%* | i | 72%*
CCOC(=O)[C@H]1[C@H]2COc3cc(OC)ccc3[C@@H]2N2C(=O)N(c3cccc(Cl)c3)C(=O)[C@@]12C | i | i | i | i | i | i | i | i
